The source of these data is ChEMBL document CHEMBL3407461 (J Med Chem, 2014).

The subject of assay [1] is Mus musculus. Briefly: Antinociceptive activity in chronic constriction injury neutropathic pain CD-1 mouse model assessed as time for peak protection at 3 umol/kg, po. In kind it is functional. The essentials:
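Male CD-1 mice (25−30 g), chronic constriction injury of left sciatic nerve (Bennett model) under isoflurane. Dosed by gavage (3 μmol/kg, 0.2 mL) at peak mechano-allodynia on day 7; vehicle 10% DMSO in 0.5% methylcellulose. Paw withdrawal threshold (g) measured on the ipsilateral hind paw from 30 min to 5 h post dose. Expressed as % reversal, mean ± SEM over n animals.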

Assay [2] deals with T1, Adenosine receptor A1 (Homo sapiens) (UniProt P30542).
T1 sequence (whole entry): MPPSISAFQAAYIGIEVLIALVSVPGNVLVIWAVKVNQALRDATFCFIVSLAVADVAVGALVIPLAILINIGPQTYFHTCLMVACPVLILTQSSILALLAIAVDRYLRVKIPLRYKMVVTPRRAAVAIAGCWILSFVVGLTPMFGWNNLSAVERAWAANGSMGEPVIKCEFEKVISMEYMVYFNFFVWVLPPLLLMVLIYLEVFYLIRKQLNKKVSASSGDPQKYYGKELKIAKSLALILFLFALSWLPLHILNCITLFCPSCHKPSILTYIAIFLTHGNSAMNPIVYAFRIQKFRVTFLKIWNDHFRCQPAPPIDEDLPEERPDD
Briefly: Displacement of [3H]R-PIA from human recombinant A1 adenosine receptor expressed in CHO cells at 10 uM after 60 mins by liquid scintillation counting. The format is cell-based. On the technique in general: Loss of bound radioactivity is the signal in a displacement assay; it reports binding, not function.

Assay [3] deals with Adenosine receptor A2a (Homo sapiens) (UniProt P29274). Briefly: Displacement of [3H]CGS21680 from human recombinant A2A adenosine receptor expressed in HEK293 cells at 10 uM after 60 mins by liquid scintillation counting. In kind it is cell-based.
Sequence of Adenosine receptor A2a (Homo sapiens) (P29274 whole entry): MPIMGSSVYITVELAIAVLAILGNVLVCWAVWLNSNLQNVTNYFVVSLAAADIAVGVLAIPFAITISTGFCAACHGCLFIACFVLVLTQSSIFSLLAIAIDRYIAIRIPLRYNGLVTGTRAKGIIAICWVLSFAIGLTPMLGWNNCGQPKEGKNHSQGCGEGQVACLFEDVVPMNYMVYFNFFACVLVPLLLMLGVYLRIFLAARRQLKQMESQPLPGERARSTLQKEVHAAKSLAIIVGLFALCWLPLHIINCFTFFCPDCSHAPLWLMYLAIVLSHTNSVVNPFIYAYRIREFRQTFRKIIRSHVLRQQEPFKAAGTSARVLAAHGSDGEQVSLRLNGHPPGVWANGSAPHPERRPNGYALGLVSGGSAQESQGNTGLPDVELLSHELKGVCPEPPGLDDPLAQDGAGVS
Assay [4] concerns Mus musculus. Briefly: Antinociceptive activity in chronic constriction injury neutropathic pain CD-1 mouse model assessed as maximum protection on ipsilateral hind paw at 3 umol/kg, po after 30 mins to 5 hrs post dose relative to control. The format is functional. The conditions noted are these: CD-1, po.

For orientation: inhibition means the relative decrease from the control value, in per cent. `CNC(=O)[C@@]12C[C@@H]1[C@@H](n1cnc3c(NC)nc(C#Cc4cccnc4)nc31)[C@H](O)[C@@H]2O`: the Time in assay [1] stood at 0.5 h. In addition, the inhibition in assay [2] turned out to be 16%; in assay [3] it was 12%.
With `CNC(=O)[C@@]12C[C@@H]1[C@@H](n1cnc3c(NC)nc(C#Cc4ccc(CO)cc4)nc31)[C@H](O)[C@@H]2O`, in assay [1], the Time turned out to be 1 h. Further, the figures for the inhibition in assay [2] and in assay [3] were 16% and 11%, respectively.
In the case of `CNC(=O)[C@@]12C[C@@H]1[C@@H](n1cnc3c(NC)nc(C#Cc4cccc(C(F)(F)F)c4)nc31)C(O)C2O` (single isomer, unassigned), the Time in assay [1] amounted to 0.5 h. Also, the inhibition in assay [2] is 10%; in assay [3], 12%.
`CNC(=O)[C@@]12C[C@@H]1[C@@H](n1cnc3c(NC)nc(C#Cc4cc(C)c(C)o4)nc31)[C@H](O)[C@@H]2O`: the Time in assay [1] turned out to be 1 h. Also, the inhibition in assay [2] stood at 15%; in assay [3], 21%.
As for `CNC(=O)[C@@]12C[C@@H]1[C@@H](n1cnc3c(NC)nc(C#Cc4cccc(OC)c4)nc31)[C@H](O)[C@@H]2O`, the Time in assay [1] was 0.5 h. In addition, the inhibition in assay [2] turned out to be 8%; in assay [3], 26%.
As a reminder, the Emax is the greatest response seen or fitted, relative to the assay's reference. Turning to `CNC(=O)[C@@]12C[C@@H]1[C@@H](n1cnc3c(NC)nc(C#Cc4ccccc4OC)nc31)[C@H](O)[C@@H]2O`, the Time in assay [1] amounted to 1 h. Moreover, the Emax at 3 µmol/kg in assay [4] came to 64.3%. For the same compound, the inhibition in assay [2] was 12%; in assay [3], 20%.
For `CNC(=O)[C@@]12C[C@@H]1[C@@H](n1cnc3c(NC)nc(C#Cc4cc5ccccc5o4)nc31)[C@H](O)[C@@H]2O`, in that order: 1 h, 87.4%, 13% and 18%.
`CNC(=O)[C@@]12C[C@@H]1[C@@H](n1cnc3c(NC)nc(C#Cc4ccncc4)nc31)[C@H](O)[C@@H]2O`: the Time in assay [1] is 1 h. For the same compound, the inhibition in assay [2] worked out at 15%; in assay [3], 2%.
Turning to `CNC(=O)[C@@]12C[C@@H]1[C@@H](n1cnc3c(NC)nc(C#Cc4ccsc4)nc31)[C@H](O)[C@@H]2O`, the Time in assay [1] came out at 0.5 h. Besides, the inhibition worked out at 11% in assay [2] and 3% in assay [3].
On to `CNC(=O)[C@@]12C[C@@H]1[C@@H](n1cnc3c(NC)nc(C#Cc4ccc(OC)cc4)nc31)[C@H](O)[C@@H]2O`, for which the Time in assay [1] was found to be 0.5 h. Moreover, the inhibition was 10% in assay [2] and 24% in assay [3].
Turning to `CNC(=O)[C@@]12C[C@@H]1[C@@H](n1cnc3c(NC)nc(C#Cc4cc[nH]n4)nc31)[C@H](O)[C@@H]2O`, the Time in assay [1] was found to be 0.5 h. Moreover, the inhibition in assay [2] turned out to be 30%; in assay [3] it was 19%.
Regarding `CNC(=O)[C@@]12C[C@@H]1[C@@H](n1cnc3c(NC)nc(C#Cc4cccnn4)nc31)[C@H](O)[C@@H]2O`, the Time in assay [1] was 0.5 h. The inhibition in assay [2] was found to be 11%; in assay [3], 13%.
On to `CCc1ccc(C#Cc2nc(NC)c3ncn([C@H]4[C@H](O)[C@H](O)[C@]5(C(=O)NC)C[C@H]45)c3n2)o1`, for which the Time in assay [1] turned out to be 1 h. Also, the inhibition in assay [2] was 18%; in assay [3] it was 4%.
In the case of `CNC(=O)[C@@]12C[C@@H]1[C@@H](n1cnc3c(NC)nc(C#CC4CCCCC4)nc31)[C@H](O)[C@@H]2O`, the Time in assay [1] was 1 h. Also, in assay [4], the maximal effect (Emax) at 3 µmol/kg turned out to be 64.1%. The results for the inhibition in assay [2] and in assay [3] were 15% and 45%, respectively.
On to `CNC(=O)[C@@]12C[C@@H]1[C@@H](n1cnc3c(NC)nc(C#Cc4ncccn4)nc31)[C@H](O)[C@@H]2O`, for which the Time in assay [1] was 0.5 h. For the same compound, the maximal effect (Emax) at 3 µmol/kg in assay [4] came to 92.3%. For the same compound, the inhibition in assay [2] was 25%; in assay [3], 27%.
